Hits are enriched below; roughly 4.6% of the tested compounds scored in any of these assays.
APP 5'UTR act = activates APP 5'UTR luciferase reporter | activation, % at 2 µM | AID 1276 | hit rate 1% among 190,000 | SH-SY5Y APP 5'UTR luciferase reporter, luminescence; zero percent = DMSO vehicle wells;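 active means activation above a set limit, based on mean plus 3 SD of controls, cut at about 140% in these data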
Wee1 degr inh = blocks degradation of human Wee1 kinase; P30291; reporter increase, % at 5 µM; hit rate 1.2% among 220,000; HeLa Luc-Wee1K328M stability, luciferase luminescence; 100% = proteasome inhibitor MG132 effect; AID 1321;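 active means activation above the mean of all tested compounds plus 3 SD, set per screening run, cut at about 8.8% in these data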;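 further: cells exposed to compound for 20 h before luminescence read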
Target sequence (P30291 whole entry K328M): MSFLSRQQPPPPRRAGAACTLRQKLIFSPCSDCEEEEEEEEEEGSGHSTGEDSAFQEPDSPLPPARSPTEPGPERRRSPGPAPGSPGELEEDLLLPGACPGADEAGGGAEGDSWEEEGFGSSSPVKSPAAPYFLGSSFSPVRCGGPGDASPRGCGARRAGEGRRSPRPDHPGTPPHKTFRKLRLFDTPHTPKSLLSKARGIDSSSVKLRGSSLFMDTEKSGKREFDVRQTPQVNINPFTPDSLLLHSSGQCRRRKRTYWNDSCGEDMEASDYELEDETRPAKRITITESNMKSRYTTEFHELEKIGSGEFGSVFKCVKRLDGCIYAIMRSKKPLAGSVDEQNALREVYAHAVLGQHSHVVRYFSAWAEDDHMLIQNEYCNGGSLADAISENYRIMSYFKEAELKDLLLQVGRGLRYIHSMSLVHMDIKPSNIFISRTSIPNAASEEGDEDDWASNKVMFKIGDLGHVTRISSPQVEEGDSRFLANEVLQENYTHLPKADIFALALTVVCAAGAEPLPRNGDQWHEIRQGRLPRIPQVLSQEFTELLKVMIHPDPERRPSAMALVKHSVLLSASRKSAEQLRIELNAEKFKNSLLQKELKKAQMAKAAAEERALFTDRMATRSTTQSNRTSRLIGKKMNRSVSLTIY
p97 ATPase inh = human p97 ATPase inhibition. recombinant p97 ATPase, Kinase-Glo ATP luminescence, 3 h. inhibition, % at 8 µM. hit rate 0.42% among 220,000; in the data active means inhibition above about 15%
NF-kB neuron act = NF-kB expression increase, human neuronal cells. AID 1239. fold change at 12.5 µM. NF-kB reporter expression; stronger effect = higher value. hit rate 1.6% among 190,000; in the data active means fold change above about 3.3
Mdm2 ligase inh = inhibitors of human Mdm2 E3 ubiquitin ligase; Q00987; cell-based MDM2 ubiquitination luciferase reporter, 2 h; 0 = plate control, 100 = twice control, blank-subtracted; signal enhancement, % at 5 µM; hit rate 0.11% among 210,000; AID 1230;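 active means signal enhancement of 30% or more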;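 further: luminescence tracks abundance of the self-degrading MDM2-luciferase fusion protein; higher signal means inhibition of MDM2 E3 ligase activity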
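Assay system: stable mammalian line carrying autodegrading MDM2–luciferase fusion reporter; Input: 2000 cells in each well; Compound dosing: single-point 5 µM; Schedule: 2 h compound exposure at 37 °C; Signal: SteadyLite luciferase luminescence after 15 min room-temperature reagent incubation; Evaluation: % luminescence enhancement versus blank-corrected plate control mean; Benchmarks: plate controls and plate blanks.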
STAT1 act = increases IFN-gamma driven STAT1 reporter signal; NIH 3T3 STAT1-luciferase reporter, luminescence; 100% = IFN-gamma alone, no compound; activation (% of control), % at 5.5 µM; hit rate 2.6% among 200,000; AID 932;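 active means activation above the screen-wide mean activation plus 3 SD, cut at about 130% in these data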
Wee1 degr conf = human Wee1 degradation inhibition, confirmation; shares compounds with Wee1 degr inh; HeLa Luc-Wee1K328M degradation, luminescence; vehicle 0%, proteasome-blocked wells 100%; activation, % at 5 µM; hit rate 4% among 1,100; AID 1410; in the data active means activation above about 8.9%
Hits are given with their value.

Cc1cccc(CCNC(=O)COc2cc(=O)n(C)c3ccccc23)c1 was read as APP 5'UTR act inactive, Wee1 degr inh 11.4, p97 ATPase inh inactive, NF-kB neuron act inactive, Mdm2 ligase inh inactive, STAT1 act inactive and Wee1 degr conf inactive.
For CCOC(=O)c1ccc2ncc(C(=O)OCC)c(NCCN(C)C)c2c1 the results were APP 5'UTR act inactive, Wee1 degr inh 21, p97 ATPase inh inactive, STAT1 act inactive and Wee1 degr conf inactive.
`COc1cc(NC(=O)COC(=O)CNC(=O)c2ccc(Cl)cc2)c(C)cc1[N+](=O)[O-]` gave APP 5'UTR act inactive, Wee1 degr inh 12, p97 ATPase inh inactive, NF-kB neuron act inactive, Mdm2 ligase inh inactive, STAT1 act inactive and Wee1 degr conf inactive.
CC(C)(C)c1ccc(-c2noc(-c3ccno3)n2)cc1 was read as Wee1 degr inh inactive, p97 ATPase inh inactive and Mdm2 ligase inh inactive.
`O=C(O)CCC(=O)Nc1ccccc1C(=O)N1CCN(c2ccc(Cl)cc2)CC1` gave APP 5'UTR act inactive, Wee1 degr inh inactive, p97 ATPase inh inactive, NF-kB neuron act inactive, Mdm2 ligase inh inactive and STAT1 act inactive.
`Cc1cc(C)n(CCN(C)Cc2nc(Cc3ccccc3F)no2)n1` gave APP 5'UTR act inactive, Wee1 degr inh 11, p97 ATPase inh inactive, NF-kB neuron act inactive, Mdm2 ligase inh inactive, STAT1 act inactive and Wee1 degr conf inactive.
Cc1cc(C)n2nc(C(=O)NCc3ccco3)cc2n1 was read as APP 5'UTR act inactive, Wee1 degr inh 17, p97 ATPase inh inactive, NF-kB neuron act inactive, Mdm2 ligase inh inactive, STAT1 act inactive and Wee1 degr conf inactive.
`CN1N=C(C(=O)N2CCc3c([nH]c4ccccc34)C2c2ccccc2Cl)CCC1=O` (centres undefined) gave APP 5'UTR act inactive, Wee1 degr inh 12, p97 ATPase inh inactive, NF-kB neuron act inactive, Mdm2 ligase inh inactive, STAT1 act inactive and Wee1 degr conf inactive.
For Cc1nnc(SCC(=O)Nc2nsc(-c3ccc(C(C)(C)C)cc3)n2)s1 the results were APP 5'UTR act 147, Wee1 degr inh 18, p97 ATPase inh inactive, NF-kB neuron act 8.6, Mdm2 ligase inh inactive, STAT1 act 141 and Wee1 degr conf inactive.
`O=C(CCSCc1ccc(Cl)cc1)NC1CCCC1` gave APP 5'UTR act inactive, Wee1 degr inh inactive, p97 ATPase inh inactive, NF-kB neuron act inactive and STAT1 act inactive.
For COc1ccc2oc3ccccc3c(=O)c2c1 the results were Wee1 degr inh inactive, p97 ATPase inh inactive and Mdm2 ligase inh inactive.
C/C(Cc1ccccc1)=N/NC(=O)CNC(=O)C(c1ccccc1)c1ccccc1 was read as Wee1 degr inh 11.5, p97 ATPase inh inactive, Mdm2 ligase inh inactive and Wee1 degr conf inactive.
Screening CCCS(=O)(=O)NCc1cn2cccc(C)c2n1 returned APP 5'UTR act inactive, Wee1 degr inh inactive, p97 ATPase inh inactive, NF-kB neuron act inactive, Mdm2 ligase inh inactive and STAT1 act inactive.
`Cc1ccnc(NC(=O)CCCOc2cc(=O)n(C)c3ccccc23)c1` gave APP 5'UTR act inactive, Wee1 degr inh 13.9, p97 ATPase inh inactive, NF-kB neuron act 7.58, Mdm2 ligase inh inactive, STAT1 act inactive and Wee1 degr conf 45.7.
COc1ccc(-c2nc(NC(=O)c3n[nH]c(=O)c4ccccc34)sc2C)cc1 was read as APP 5'UTR act inactive, Wee1 degr inh 32, p97 ATPase inh inactive, NF-kB neuron act inactive, Mdm2 ligase inh inactive, STAT1 act inactive and Wee1 degr conf inactive.
`COc1cccc(/C=N/NC(=O)CN(CCc2ccccc2)S(=O)(=O)c2ccc(NC(C)=O)cc2)c1` gave APP 5'UTR act inactive, Wee1 degr inh inactive, p97 ATPase inh inactive, NF-kB neuron act inactive, Mdm2 ligase inh inactive and STAT1 act inactive.
For Cc1ccc(-c2csc3nc(-c4ccncc4)[nH]c(=O)c23)cc1 the results were Wee1 degr inh inactive and p97 ATPase inh inactive.
Screening Cc1ccccc1-n1nnnc1SCC(=O)NCC1CCCO1 (centres undefined) returned APP 5'UTR act inactive, Wee1 degr inh inactive, p97 ATPase inh inactive, NF-kB neuron act inactive, Mdm2 ligase inh inactive and STAT1 act inactive.
Screening COc1ccc(-c2nsc3c(N4CCN(C(=O)c5ccco5)CC4)ncnc23)cc1 returned APP 5'UTR act inactive, Wee1 degr inh inactive, p97 ATPase inh inactive, NF-kB neuron act inactive, Mdm2 ligase inh inactive and STAT1 act inactive.
CCCC(=O)Nc1ccc(C(N)=O)cc1 was read as APP 5'UTR act inactive, Wee1 degr inh inactive, p97 ATPase inh inactive, NF-kB neuron act inactive, Mdm2 ligase inh inactive and STAT1 act inactive.
C/C(=N\Nc1nc(N2CCOCC2)nc(N2CCOCC2)n1)c1cccs1 was read as APP 5'UTR act inactive, Wee1 degr inh inactive, p97 ATPase inh inactive, NF-kB neuron act inactive, Mdm2 ligase inh inactive and STAT1 act inactive.
`CCCC(=O)Nc1cc(C)c(NC(=O)C23CC4CC(CC(C4)C2)C3)cn1` gave APP 5'UTR act inactive, Wee1 degr inh inactive, p97 ATPase inh inactive, NF-kB neuron act inactive, Mdm2 ligase inh inactive and STAT1 act inactive.
For Cc1ccccc1OCc1csc(N)n1 the results were APP 5'UTR act inactive, Wee1 degr inh 16, p97 ATPase inh inactive, NF-kB neuron act inactive, Mdm2 ligase inh inactive, STAT1 act inactive and Wee1 degr conf inactive.
For COc1cc(NC(=S)Nc2ccccn2)c(OC)cc1Cl the results were APP 5'UTR act inactive, Wee1 degr inh inactive, p97 ATPase inh inactive, NF-kB neuron act inactive, Mdm2 ligase inh inactive and STAT1 act inactive.
COc1ccc2[nH]c3c(=O)n(CCCCC(=O)NCCC(C)C)c(=S)[nH]c3c2c1 was read as APP 5'UTR act inactive, Wee1 degr inh inactive, p97 ATPase inh inactive, NF-kB neuron act inactive, Mdm2 ligase inh inactive and STAT1 act inactive.
For Clc1ccc(Cn2ncc3c(N4CCCC4)ncnc32)cc1 the results were APP 5'UTR act inactive, Wee1 degr inh 16, p97 ATPase inh inactive, NF-kB neuron act inactive, Mdm2 ligase inh inactive, STAT1 act inactive and Wee1 degr conf inactive.
`COc1ccc(/C=N/NC(=O)Cn2nc(C)c([N+](=O)[O-])c2C)cc1` gave APP 5'UTR act inactive, Wee1 degr inh inactive, p97 ATPase inh inactive, NF-kB neuron act inactive, Mdm2 ligase inh inactive and STAT1 act inactive.
Screening Cc1nc([N+](=O)[O-])c(C(=O)OCc2ccc(C#N)cc2)n1C returned APP 5'UTR act inactive, Wee1 degr inh inactive, p97 ATPase inh inactive, NF-kB neuron act inactive, Mdm2 ligase inh inactive and STAT1 act inactive.
COc1cccc(NC(=O)C2CC(=O)OC23CCOC(C)(C)C3)c1 (centres undefined) was read as APP 5'UTR act inactive, Wee1 degr inh 24, p97 ATPase inh inactive, NF-kB neuron act inactive, Mdm2 ligase inh inactive, STAT1 act inactive and Wee1 degr conf inactive.

Bioassay records as filed in PubChem BioAssay.
